Assay results taken from ChEMBL document CHEMBL1944541, “Novel inhibitors of nitric oxide synthase with antioxidant properties” (Eur J Med Chem, 2012).

Assays:
[1] = Antioxidant activity assessed as NADH oxidation-induced superoxide radical scavenging activity at 50 uM after 20 mins relative to control; type: functional
Procedure, shortened: (§1)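 Superoxide generated without a Fenton-type reaction from NADH, EDTA/MnCl2 and β-mercaptoethanol in triethanolamine-diethanolamine buffer, pH 7.4 (1 mL). Compounds tested at 25, 50 and 100. […] IC50 was calculated. SOD (40 mU/ml) served as reference. SD ≤10% (n ≥ 3).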

[2] = Antioxidant activity assessed as NADH oxidation-induced superoxide radical scavenging activity at 100 uM after 20 mins relative to control; type: functional; procedure, shortened: as §1
Plasma [3] = experiment: Antioxidant activity in human plasma assessed as inhibition of Fe2+-induced lipid hydroperoxidation at 100 uM after 2 hrs by FOX assay relative to control; type: functional, cell-free
Procedure, shortened: (§2)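 Plasma from a healthy donor: heparinized venous blood taken after an overnight fast, spun at 800 g for 20 min. Plasma was diluted 1:1 with oxygenated PBS and incubated 2 h at 37 °C with or without compound (10, 50, 100). Lipid hydroperoxides were measured by FOX assay (Fe2+→Fe3+ with xylenol orange, 560 nm), calibrated against H2O2. Results given as percent inhibition against untreated plasma.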

[4] = Antioxidant activity assessed as NADH oxidation-induced superoxide radical scavenging activity after 20 mins; type: functional; procedure, shortened: as §1
Plasma [5] = experiment: Antioxidant activity in human plasma assessed as inhibition of Fe2+-induced lipid hydroperoxidation at 50 uM after 2 hrs by FOX assay relative to control; type: functional, cell-free; procedure, shortened: as §2
[6] = tested on: Radical scavenging activity; experiment: Antioxidant activity assessed as DPPH free radical scavenging activity at 50 uM after 10 mins relative to control; type: functional
Procedure, shortened: (§3)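 Compounds in ethanol with DPPH radical, tested at 50, 100 and 500, held 10 min at room temperature. Absorbance read at 517 nm and reported as percent decrease against control. IC50 was calculated for selected compounds. Trolox served as reference. Standard deviation was ≤10% (n ≥ 3).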

Plasma [7] = experiment: Antioxidant activity in human plasma assessed as inhibition of Fe2+-induced lipid hydroperoxidation at 25 uM after 2 hrs by FOX assay relative to control; type: functional, cell-free
[8] = tested on: Radical scavenging activity; experiment: Antioxidant activity assessed as DPPH free radical scavenging activity after 10 mins; type: functional; procedure, shortened: as §3
[9] = tested on: Radical scavenging activity; experiment: Antioxidant activity assessed as DPPH free radical scavenging activity at 100 uM after 10 mins relative to control; type: functional; procedure, shortened: as §3
[10] = tested on: Radical scavenging activity; experiment: Antioxidant activity assessed as DPPH free radical scavenging activity at 500 uM after 10 mins relative to control; type: functional; procedure, shortened: as §3
Nitric oxide synthase 1 = Nitric oxide synthase 1 (Rattus norvegicus, UniProt P29476); experiment: Inhibition of rat recombinant nNOS expressed in baculovirus-infected Sf9 cells assessed as conversion of oxyhemoglobin to methemoglobin by UV spectrophotometer analysis
Plasma [11] = experiment: Antioxidant activity in human plasma assessed as inhibition of Fe2+-induced lipid hydroperoxidation after 2 hrs by FOX assay; type: functional, cell-free
CYP450 = experiment: Inhibition of rat spleen microsomal CYP450 assessed as reduction of NADPH dependent cytochrome c at 500 uM; type: ADME; conditions: spleen microsomes, probe cytochrome c
Procedure, shortened: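 Rat spleen microsomal P450 activity measured as NADPH-dependent cytochrome c reduction. Incubation 15 min at 25 °C with or without compound, range 5–500.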

[12] = Antioxidant activity assessed as NADH oxidation-induced superoxide radical scavenging activity at 25 uM after 20 mins relative to control; type: functional; procedure, shortened: as §1
Nitric oxide synthase 3 = molecular target: T1, Nitric oxide synthase 3 (Mus musculus, UniProt P70313); experiment: Inhibition of C57BL/6 mouse eNOS assessed as conversion of oxyhemoglobin to methemoglobin by UV spectrophotometer analysis
T1 sequence (P70313 whole entry): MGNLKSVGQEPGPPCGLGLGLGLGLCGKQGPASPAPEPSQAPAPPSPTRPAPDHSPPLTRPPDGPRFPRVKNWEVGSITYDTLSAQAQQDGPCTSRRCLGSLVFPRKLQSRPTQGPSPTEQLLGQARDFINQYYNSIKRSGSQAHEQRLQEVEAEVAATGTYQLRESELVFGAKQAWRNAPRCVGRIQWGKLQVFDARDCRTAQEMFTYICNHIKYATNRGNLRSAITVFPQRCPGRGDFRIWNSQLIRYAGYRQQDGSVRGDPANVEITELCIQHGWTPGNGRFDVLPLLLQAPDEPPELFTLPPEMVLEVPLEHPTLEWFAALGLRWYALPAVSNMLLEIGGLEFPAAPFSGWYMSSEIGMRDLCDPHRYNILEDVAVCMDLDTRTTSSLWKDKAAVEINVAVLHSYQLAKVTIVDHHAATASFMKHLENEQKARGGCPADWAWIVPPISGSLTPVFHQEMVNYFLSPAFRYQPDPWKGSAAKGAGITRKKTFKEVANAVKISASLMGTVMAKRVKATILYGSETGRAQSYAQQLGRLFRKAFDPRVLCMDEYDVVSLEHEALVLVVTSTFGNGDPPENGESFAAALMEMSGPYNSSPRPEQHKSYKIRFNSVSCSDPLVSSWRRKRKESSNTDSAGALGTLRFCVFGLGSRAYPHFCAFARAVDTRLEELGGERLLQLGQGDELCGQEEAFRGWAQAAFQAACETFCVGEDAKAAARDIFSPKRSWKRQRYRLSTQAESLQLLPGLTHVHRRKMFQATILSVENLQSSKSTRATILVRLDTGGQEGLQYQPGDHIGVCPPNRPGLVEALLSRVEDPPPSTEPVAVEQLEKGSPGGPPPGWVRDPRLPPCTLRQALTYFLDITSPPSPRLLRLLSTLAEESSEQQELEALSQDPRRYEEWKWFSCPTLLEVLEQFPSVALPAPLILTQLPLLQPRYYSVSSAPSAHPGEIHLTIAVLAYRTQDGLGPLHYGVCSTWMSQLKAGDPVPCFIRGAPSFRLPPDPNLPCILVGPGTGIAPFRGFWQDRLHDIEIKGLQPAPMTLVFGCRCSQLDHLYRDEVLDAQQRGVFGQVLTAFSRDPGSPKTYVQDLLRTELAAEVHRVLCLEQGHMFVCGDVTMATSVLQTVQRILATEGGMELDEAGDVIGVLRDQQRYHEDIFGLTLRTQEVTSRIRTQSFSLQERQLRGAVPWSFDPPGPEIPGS
Procedure, shortened: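 eNOS from H5V mouse endothelial cells (passage 5, DMEM with 10% FCS, 37 °C, 5% CO2). Cells were sonicated in Tris-HCl pH 7.4 with EDTA, DTT and protease inhibitors, and the 20,000 g supernatant was used. Activity was followed as oxyhemoglobin→methemoglobin conversion in Hepes pH 7.4 with L-arginine, NADPH, FAD, BH4, Ca2+ and calmodulin. Compounds tested at 500, 100 and 50. Results reported as Ki or percent inhibition.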

Chain of Nitric oxide synthase 1 (P29476 whole entry): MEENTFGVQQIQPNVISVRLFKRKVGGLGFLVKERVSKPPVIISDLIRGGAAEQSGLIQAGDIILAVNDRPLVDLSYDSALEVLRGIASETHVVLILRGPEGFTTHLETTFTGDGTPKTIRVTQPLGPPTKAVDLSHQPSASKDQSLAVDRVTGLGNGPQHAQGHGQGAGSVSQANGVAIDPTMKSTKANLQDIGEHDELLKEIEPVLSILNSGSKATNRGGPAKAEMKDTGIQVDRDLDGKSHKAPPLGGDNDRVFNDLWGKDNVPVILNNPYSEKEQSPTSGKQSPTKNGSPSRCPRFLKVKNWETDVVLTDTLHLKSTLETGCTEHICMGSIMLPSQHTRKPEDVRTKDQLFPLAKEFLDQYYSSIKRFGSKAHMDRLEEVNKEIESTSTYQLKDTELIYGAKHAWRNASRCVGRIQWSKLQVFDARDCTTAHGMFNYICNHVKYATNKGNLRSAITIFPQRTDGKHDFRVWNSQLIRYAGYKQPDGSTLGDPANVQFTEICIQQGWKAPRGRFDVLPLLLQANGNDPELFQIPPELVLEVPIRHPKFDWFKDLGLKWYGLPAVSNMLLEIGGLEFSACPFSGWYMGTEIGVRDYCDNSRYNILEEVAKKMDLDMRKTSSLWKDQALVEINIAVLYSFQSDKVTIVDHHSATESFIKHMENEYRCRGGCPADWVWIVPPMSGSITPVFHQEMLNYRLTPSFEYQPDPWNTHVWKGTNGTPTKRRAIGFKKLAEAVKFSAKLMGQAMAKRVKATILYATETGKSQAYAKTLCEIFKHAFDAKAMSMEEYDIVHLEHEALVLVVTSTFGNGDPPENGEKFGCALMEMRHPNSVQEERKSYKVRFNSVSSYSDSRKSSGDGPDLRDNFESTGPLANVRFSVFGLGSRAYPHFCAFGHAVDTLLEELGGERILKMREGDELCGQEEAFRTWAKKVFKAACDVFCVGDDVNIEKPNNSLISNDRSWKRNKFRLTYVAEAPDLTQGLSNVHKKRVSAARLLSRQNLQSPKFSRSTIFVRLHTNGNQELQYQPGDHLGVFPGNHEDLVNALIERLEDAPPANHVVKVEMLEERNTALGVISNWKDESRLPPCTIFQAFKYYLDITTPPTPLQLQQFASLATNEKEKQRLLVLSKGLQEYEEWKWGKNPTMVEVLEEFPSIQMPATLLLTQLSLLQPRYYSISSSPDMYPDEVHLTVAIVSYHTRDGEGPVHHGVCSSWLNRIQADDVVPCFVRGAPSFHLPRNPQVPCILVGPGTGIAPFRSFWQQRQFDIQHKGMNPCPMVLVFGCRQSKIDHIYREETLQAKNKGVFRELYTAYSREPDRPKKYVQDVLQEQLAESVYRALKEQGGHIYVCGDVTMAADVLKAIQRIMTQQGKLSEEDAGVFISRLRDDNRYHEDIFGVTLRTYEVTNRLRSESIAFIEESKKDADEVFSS

Cc1cn(CC(=O)c2ccc([N+](=O)[O-])cc2)cn1
Activity [1]: 23%
Activity [2]: 56%
inhibition (Plasma [3]): 69%
Activity [4]: Dose-dependent effect
IC50 [4]: 66 µM
inhibition (Plasma [5]): 65%
Activity [6]: 12%
inhibition (Plasma [7]): 53%
Activity [8]: Dose-dependent effect
IC50 [8]: > 500 µM
Activity [9]: 17%
Activity [10]: 41%
Ki (Nitric oxide synthase 1): 85 µM
IC50 (Plasma [11]): 10 µM
inhibition at 500 µM (CYP450): 13%
Activity [12]: 20%
Ki (Nitric oxide synthase 3): > 2000 µM

O=C(Cn1cccc1)c1ccc([N+](=O)[O-])cc1
Ki (Nitric oxide synthase 1): 230 µM

O=C(Cn1cnc([N+](=O)[O-])c1)c1ccc([N+](=O)[O-])cc1
Ki (Nitric oxide synthase 1): 120 µM
Ki (Nitric oxide synthase 3): 120 µM

Cc1cc2ncn(CC(=O)c3ccc([N+](=O)[O-])cc3)c2cc1C
Activity [1]: 37%
Activity [2]: 45%
Activity [4]: Dose-dependent effect
IC50 [4]: > 100 µM
Activity [6]: 11%
Activity [8]: Dose-dependent effect
IC50 [8]: > 500 µM
Activity [9]: 19%
Activity [10]: 45%
Ki (Nitric oxide synthase 1): 13.8 µM
Activity [12]: 0%
Ki (Nitric oxide synthase 3): 37.5 µM

Cc1cncn1CC(=O)c1ccc([N+](=O)[O-])cc1
Ki (Nitric oxide synthase 1): 90 µM
Ki (Nitric oxide synthase 3): 45 µM

CC(C)c1nccn1CC(=O)c1ccc(Br)cc1
Ki (Nitric oxide synthase 1): 450 µM

CCCc1nccn1CC(=O)c1ccc([N+](=O)[O-])cc1
Activity [1]: 34%
Activity [2]: 62%
inhibition (Plasma [3]): 44%
Activity [4]: Dose-dependent effect
IC50 [4]: 38 µM
inhibition (Plasma [5]): 31%
Activity [6]: 25%
inhibition (Plasma [7]): 30%
Activity [8]: Dose-dependent effect
IC50 [8]: 262 µM
Activity [9]: 35%
Activity [10]: 56%
Ki (Nitric oxide synthase 1): 40 µM
IC50 (Plasma [11]): > 100 µM
Activity [12]: 22%
Ki (Nitric oxide synthase 3): 45 µM

O=C(Cn1cnc2cccnc21)c1ccc([N+](=O)[O-])cc1
Ki (Nitric oxide synthase 1): 31.7 µM
Ki (Nitric oxide synthase 3): 70.2 µM

O=C(Cn1cc2ccccc2n1)c1ccc([N+](=O)[O-])cc1
Ki (Nitric oxide synthase 1): 32.5 µM
Ki (Nitric oxide synthase 3): 60 µM

O=C(Cn1ccnc1-c1ccccc1)c1ccc([N+](=O)[O-])cc1
Ki (Nitric oxide synthase 1): 40 µM
Ki (Nitric oxide synthase 3): 37.5 µM

O=C(Cn1nc2ccccc2n1)c1ccc([N+](=O)[O-])cc1
Ki (Nitric oxide synthase 1): 22.5 µM
Ki (Nitric oxide synthase 3): 30 µM

O=C(Cn1cnc2ccccc21)c1ccccc1
Ki (Nitric oxide synthase 1): 480 µM

O=C(Cn1cnc(-c2ccccc2)c1-c1ccccc1)c1ccc([N+](=O)[O-])cc1
Ki (Nitric oxide synthase 1): 36.3 µM
Ki (Nitric oxide synthase 3): 25 µM

O=C(Cn1cccn1)c1ccc([N+](=O)[O-])cc1
Ki (Nitric oxide synthase 1): 40 µM
Ki (Nitric oxide synthase 3): 60 µM

Cc1ccnn1CC(=O)c1ccc([N+](=O)[O-])cc1
Ki (Nitric oxide synthase 1): 63 µM
Ki (Nitric oxide synthase 3): 30 µM

Cc1cc(C)n(CC(=O)c2ccc([N+](=O)[O-])cc2)n1
Ki (Nitric oxide synthase 1): 65 µM
Ki (Nitric oxide synthase 3): 90 µM

Cc1nccn1CC(=O)c1ccc([N+](=O)[O-])cc1
IC50 [4]: 70 µM
IC50 [8]: 165 µM
Ki (Nitric oxide synthase 1): 74 µM
IC50 (Plasma [11]): 1.75 µM
Ki (Nitric oxide synthase 3): > 2000 µM

O=C(Cn1cncn1)c1ccc([N+](=O)[O-])cc1
Ki (Nitric oxide synthase 1): 47.5 µM
Ki (Nitric oxide synthase 3): 40 µM

O=C(Cn1cc2cccc([N+](=O)[O-])c2n1)c1ccc([N+](=O)[O-])cc1
Ki (Nitric oxide synthase 1): 66.2 µM
Ki (Nitric oxide synthase 3): 75 µM

O=C(Cn1cnc2ccccc21)c1ccc([N+](=O)[O-])cc1
Ki (Nitric oxide synthase 1): 46.6 µM
Ki (Nitric oxide synthase 3): 2.75 µM

O=C(Cn1cnc2ncccc21)c1ccc([N+](=O)[O-])cc1
Ki (Nitric oxide synthase 1): 35.8 µM
Ki (Nitric oxide synthase 3): 45 µM

CC(C)c1nccn1CC(=O)c1ccccc1
Ki (Nitric oxide synthase 1): 750 µM

O=C(Cn1nnc2ccccc21)c1ccc([N+](=O)[O-])cc1
Activity [1]: 35%
Activity [2]: 51%
inhibition (Plasma [3]): 57%
Activity [4]: Dose-dependent effect
IC50 [4]: 85 µM
inhibition (Plasma [5]): 48%
Activity [6]: 14%
inhibition (Plasma [7]): 37%
Activity [8]: Dose-dependent effect
IC50 [8]: > 500 µM
Activity [9]: 21%
Activity [10]: 31%
Ki (Nitric oxide synthase 1): 12.5 µM
IC50 (Plasma [11]): 17 µM
Activity [12]: 26%
Ki (Nitric oxide synthase 3): 32.5 µM

Cc1nccn1CC(=O)c1ccccc1
Ki (Nitric oxide synthase 1): > 500 µM

O=C(Cn1ccnc1)c1ccc([N+](=O)[O-])cc1
IC50 [4]: 165 µM
IC50 [8]: 415 µM
Ki (Nitric oxide synthase 1): 105 µM
IC50 (Plasma [11]): 18 µM
Ki (Nitric oxide synthase 3): > 5000 µM

CCc1nc(C)cn1CC(=O)c1ccc([N+](=O)[O-])cc1
Ki (Nitric oxide synthase 1): 75 µM
Ki (Nitric oxide synthase 3): 75 µM

O=C(Cn1ccnc1)c1ccc(S(=O)(=O)C(F)(F)F)cc1
Ki (Nitric oxide synthase 1): 450 µM

CC(C)c1nccn1CC(=O)c1ccc([N+](=O)[O-])cc1
IC50 [4]: 185 µM
IC50 [8]: 230 µM
Ki (Nitric oxide synthase 1): 22.5 µM
IC50 (Plasma [11]): > 100 µM
Ki (Nitric oxide synthase 3): 500 µM

Cc1nccn1CC(=O)c1ccc(Br)cc1
Ki (Nitric oxide synthase 1): 620 µM

O=C(Cn1cnc(-c2ccccc2)c1)c1ccc([N+](=O)[O-])cc1
Ki (Nitric oxide synthase 1): 45 µM
Ki (Nitric oxide synthase 3): 70 µM
